Common to all, as to format: binding
The target of test [1] is T1, LecA (Pseudomonas aeruginosa, UniProt Q05097).
T1 sequence (Q05097 2-122 limits assumed): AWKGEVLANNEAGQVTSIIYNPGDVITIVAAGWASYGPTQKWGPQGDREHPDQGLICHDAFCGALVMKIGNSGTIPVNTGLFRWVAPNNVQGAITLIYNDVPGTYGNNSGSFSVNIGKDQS
The conditions noted are these: for FP with 2ME Inhibition [%] at 4 mM / FP Inhibition [%] at 4 mM: 4 mM catechol, average and std. dev. of 3 experiments; for FP with 2ME Inhibition [%] at 4 mM: with 2-mercaptoethanol; for FP Inhibition [%] at 4 mM: without 2-mercaptoethanol. In outline:
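Competitive fluorescence polarization assay measuring displacement of a Cy5-labelled galactoside probe from LecA. The Cy5 probe replaced an earlier fluorescein conjugate to avoid spectral overlap. Test compound at 4 mM, with or without 2-mercaptoethanol; some compounds at 25 % DMSO. Methyl α-D-galactoside as positive control. Percent inhibition given as average and std. dev. of 3 experiments.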

Test [2] deals with T1, LecA. The test can be described thus: thermal shift assay. The conditions noted are these: change of LecA melting point, 4 mM test compound, average of two experiments.
The next test addresses T2, 5FW‐LecA (Pseudomonas aeruginosa, UniProt Q05097).
T2 sequence (Q05097 2-122 limits assumed): T1 sequence (Q05097 2-122 limits assumed)
Briefly: protein-observed 19F. The note with it: 1.5 mM catechol, 200 µM 5FW-LecA; n.s.=not significant.

Test [3] concerns the target T1, LecA. The test can be described thus: surface plasmon resonance. In outline: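 Recombinant LecA was immobilized for SPR. Test compound was injected at two concentrations: 0.2 and 1 mM, or 0.2 and 0.5 mM for some compounds. Steady-state binding responses were read from sensorgrams. 0.1 mM pNPGal was injected as positive control to monitor LecA activity and normalize data. Kd came from multi-cycle kinetic analyses of prioritized compounds.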
A general note: SPR reads the build-up and loss of mass on a sensor chip optically.

The next test has as its target Langerin ECD (Homo sapiens, UniProt Q9UJ71). Briefly: 1H STD competition NMR with mannose. The note with it: 1 mM compound, 20 μM Langerin ECD, 100 mM D-mannose.
For the next test, the target named is human Langerin CRD (Homo sapiens, UniProt Q9UJ71, V278A). Briefly: 1H-15N HSQC NMR. The conditions noted are these: 1 mM compound, 100 μM Langerin CRD.
Sequence of human Langerin CRD (Q9UJ71 202-320 V278A): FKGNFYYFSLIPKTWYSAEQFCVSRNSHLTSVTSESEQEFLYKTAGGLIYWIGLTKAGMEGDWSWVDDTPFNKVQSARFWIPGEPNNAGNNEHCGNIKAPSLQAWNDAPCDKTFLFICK
Test [4] deals with T1, LecA. The note with it: read-out: inhibition at 3.3 mM. In outline: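 Purchased virtual-screening hits from the NCI Diversity IV set, selected for structural diversity, were tested once at 3.3 mM. Assay: the established competitive fluorescence polarization assay, scoring displacement of a fluorescent galactoside ligand from LecA as percent inhibition.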
Test [5] deals with T1, LecA. Briefly: ligand-observed T1ρ relaxation NMR. The note with it: for effect of excess Me‐α‐D‐Gal on T1ρ relaxation with LecA: displacement experiment; for T1ρ relaxation rate in presence of LecA: with vs without LecA.
[6] abbreviates: read-out: FP Inhibition [%] at 4 mM.
The mark [7] stands for this setting: read-out: FP with 2ME Inhibition [%] at 4 mM.

From article PMC8048816 (Angewandte Chemie (International Ed. in English), 2021) come the findings set out here.

Molecules are shown by their SMILES. Where two headings read alike, the source gives them in different places.

Sequence of Langerin ECD (Q9UJ71 65-328 limits assumed): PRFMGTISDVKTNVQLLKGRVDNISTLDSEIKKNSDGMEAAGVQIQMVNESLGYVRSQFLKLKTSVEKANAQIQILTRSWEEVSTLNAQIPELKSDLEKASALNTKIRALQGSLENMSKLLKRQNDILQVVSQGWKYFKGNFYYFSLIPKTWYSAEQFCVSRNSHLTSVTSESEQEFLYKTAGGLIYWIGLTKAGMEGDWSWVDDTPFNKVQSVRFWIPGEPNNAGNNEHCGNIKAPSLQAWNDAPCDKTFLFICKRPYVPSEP

With `Oc1ccccc1O` [Compound 1, catechol], on LecA [1], the “FP with 2ME Inhibition [%] at 4 mM” value is “none” and the “FP Inhibition [%] at 4 mM” value is given as “inconcl”. The “TSA ΔT [K]” value at LecA [2] is reported as −4.5 K. In addition, the “PrOF NMR CSP of W42 [ppm]” value at 5FW‐LecA is recorded as “n.s”.
One may read the inhibition as the relative decrease from the control value, in per cent. As usually defined, the Kd is the constant that tells how readily two partners part at equilibrium. Low values mean higher affinity, high ones lower affinity. As for `N#Cc1cccc(O)c1O` [Compound 3, 3‐cyano catechol], the inhibition at 4000 µM stood at 23 ± 2% at LecA [1] (setting [6]) and 23% at LecA [1] (setting [7]). The “TSA ΔT [K]” value at LecA [2] is “+1.8 K”. At LecA [3], this compound came in with a Kd of 1110 ± 70 µM. At LecA [3] (from SPR Kd), this compound displayed a ligand efficiency of 0.40. Also, the “PrOF NMR CSP of W42 [ppm]” value on 5FW‐LecA was found to be 0.045 ppm. Moreover, at Langerin ECD, the “reduction in peak intensities in STD NMR spectra in presence of mannose” value was determined as 65%. The “chemical shift perturbations of Langerin CRD resonances” value on human Langerin CRD is reported as “promoted chemical shift perturbations (CSPs)”.
Regarding `O=C(c1ccc(Cl)cc1)c1ccc(O)c(O)c1` [Compound 24, 4‐parachlorobenzoyl catechol], the figures for the inhibition at 4000 µM at LecA [1] (setting [6]) and on LecA [1] (setting [7]) were 29 ± 3% and 22 ± 2%, respectively. Besides, the “PrOF NMR CSP of W42 [ppm]” value at 5FW‐LecA amounted to 0.185 ppm.
As for `O=C(c1ccccc1)c1ccc(O)c(O)c1` [Compound 23, 4‐benzoyl catechol], the values for the inhibition at 4000 µM at LecA [1] (setting [6]) and at LecA [1] (setting [7]) were 39 ± 5% and 39%, respectively. Also, the “TSA ΔT [K]” value on LecA [2] was “+0.36 K”. Also, at 5FW‐LecA, the “PrOF NMR CSP of W42 [ppm]” value is on record as 0.110 ppm.
For the compound `CC(C)C(=O)c1ccc(O)c(O)c1` [Compound 21, 4‐isobutyryl catechol], the inhibition at 4000 µM came to 10 ± 2% on LecA [1] (setting [6]) and 11 ± 2% on LecA [1] (setting [7]). Further, the inhibition at 3300 µM at LecA [4] was approximately 10%. Besides, the “TSA ΔT [K]” value on LecA [2] was “+0.35 K”. Moreover, the “PrOF NMR CSP of W42 [ppm]” value at 5FW‐LecA was 0.08 ppm. Also, on LecA [5], the “effect of excess Me‐α‐D‐Gal on T1ρ relaxation with LecA” value is reported as “fully reversed to the free state”. Also, the “T1ρ relaxation rate in presence of LecA” value on LecA [5] is listed as “strongly increased”.
In the case of `CC(C)(C)c1ccc(O)c(O)c1` [Compound 13, 4‐tert‐butyl catechol], on LecA [1], the “FP with 2ME Inhibition [%] at 4 mM” value is on record as “none” and the “FP Inhibition [%] at 4 mM” value is reported as “inconcl”. Besides, at LecA [2], the “TSA ΔT [K]” value is −15.4 K. The “PrOF NMR CSP of W42 [ppm]” value on 5FW‐LecA amounted to 0.130 ppm. Also, on LecA [5], the “effect of excess Me‐α‐D‐Gal on T1ρ relaxation with LecA” value is “no significant effect” and the “T1ρ relaxation rate in presence of LecA” value is “much weaker”.
Consider `Cc1ccc(O)c(O)c1` [Compound 11, 4‐methyl catechol], for which, at LecA [1], the “FP with 2ME Inhibition [%] at 4 mM” value is “none” and the “FP Inhibition [%] at 4 mM” value is “inconcl”. The “TSA ΔT [K]” value on LecA [2] is given as −11.0 K. For the same compound, the “PrOF NMR CSP of W42 [ppm]” value at 5FW‐LecA was “n.s”.
